From PubChem BioAssay AID720574 (Broad Institute, 2013)
About 140 (0.15%) of roughly 96,000 compounds were called active.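 The calls were made as follows: active = mean replicate inhibition above about 25%, with at least 55% of replicates also reaching it (limit read from the data, passing the limit was not always enough); inconclusive = only one of those two conditions met; inactive = neither condition met.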 Shown is part of a subset that was picked to be rich in actives.

target: Lysine-specific demethylase 4C (Homo sapiens) (UniProt Q9H3R0); experiment: KDM4C H3K9me3 demethylation inhibition – biochemical, single concentration HTS, primary screen (AID 720574); details: GST-KDM4C 2-372, H3K9me3 peptide, LANCE TR-FRET; at 12.5 µM; stronger effect = higher value
In short: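 Compound: one test concentration per compound; Material: GST-GASC-1 enzyme fragment 2-372; Amount: GASC-1 enzyme at 10 nM final in reaction; Also added: H3K9me3 peptide substrate, Fe(II), 2-oxoglutarate; Technique: LANCE TR-FRET; Times: 30 min demethylation and 1 h detection at room temperature.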

Lysine-specific demethylase 4C (Homo sapiens), sequence (Q9H3R0 2-372 limits assumed): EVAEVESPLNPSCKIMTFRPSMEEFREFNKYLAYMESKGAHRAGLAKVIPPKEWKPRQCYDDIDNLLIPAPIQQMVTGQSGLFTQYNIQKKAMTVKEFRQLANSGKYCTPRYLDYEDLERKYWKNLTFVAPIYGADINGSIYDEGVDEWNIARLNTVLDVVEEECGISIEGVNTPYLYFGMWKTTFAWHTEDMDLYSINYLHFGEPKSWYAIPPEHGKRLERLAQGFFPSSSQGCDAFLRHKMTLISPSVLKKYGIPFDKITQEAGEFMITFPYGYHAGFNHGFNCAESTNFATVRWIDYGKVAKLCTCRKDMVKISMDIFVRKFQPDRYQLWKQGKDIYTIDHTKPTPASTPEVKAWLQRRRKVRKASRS

inhibition, inactive:
C[C@H](CO)N1C[C@H](C)[C@@H](CN(C)S(=O)(=O)c2ccccc2)Oc2ncc(C#Cc3ccccc3F)cc2C1=O -3.49%
O=C(C[C@@H]1C[C@@H]2c3cc(NS(=O)(=O)c4ccccc4)ccc3O[C@@H]2[C@@H](CO)O1)NC1CCCCC1 -0.944%
COc1ccc(S(=O)(=O)N(C)C[C@H]2OCCCC[C@H](C)Oc3ccc(NC(=O)Nc4ccc5c(c4)OCO5)cc3C(=O)N([C@@H](C)CO)C[C@@H]2C)cc1 15.8%
CC(=O)N1CC2(C1)[C@@H](c1ccccc1)[C@@H](CO)N2C(=O)c1cnccn1 0.148%
O=C(Nc1ccccc1)N1CC(=O)N2[C@@H](CO)[C@H](c3ccc(C#CC4CCCC4)cc3)[C@@H]2C1 0.422%
C/C=C/c1ccc([C@H]2[C@@H](CO)N(C(C)=O)[C@H]2CN(C)S(C)(=O)=O)cc1 1.96%
O=C(C1CCCC1)N1CC(=O)N2[C@@H](CO)[C@H](c3ccc(C#CC4CCCC4)cc3)[C@@H]2C1 0.0785%
COCC(=O)Nc1ccc2c(c1)[C@@H]1C[C@H](CC(=O)NCc3ccc(-c4ccccc4)cc3)O[C@H](CO)[C@@H]1O2 -3.13%
COc1ccc2c3c(n(C)c2c1)[C@@H](CO)N(C(=O)Nc1ccc(F)cc1)CC31CCN(C(=O)c2cccnc2)CC1 -1.49%
O=C(Cc1ccncc1)N[C@@H]1CC[C@H](CCn2cc(-c3ccccc3F)nn2)O[C@H]1CO -1.33%
CN(C)CC(=O)Nc1ccc2c(c1)[C@H]1C[C@@H](CC(=O)NCc3ccc(Cl)cc3)O[C@@H](CO)[C@H]1O2 -0.979%
O=C(C[C@@H]1CC[C@H]2[C@@H](COC[C@@H](O)CN2S(=O)(=O)c2cccc(F)c2)O1)NCCCN1CCOCC1 -0.281%
COc1cccc(NC(=O)N[C@@H]2CC[C@H](CC(=O)Nc3ccccc3)O[C@@H]2CO)c1 -0.777%
COc1ccc(CNC(=O)C[C@H]2CC[C@@H]3[C@H](COc4ccc(NC(=O)C5CC5)cc4C(=O)N3C)O2)cc1 0.0505%
O=C(C[C@H]1CC[C@@H]2[C@H](COC[C@H](O)CN2Cc2ccccc2F)O1)NC1CCC1 1.48%
C[C@H]1CCCCO[C@@H](CN(C)C(=O)Nc2cccc3ccccc23)[C@@H](C)CN([C@@H](C)CO)C(=O)c2cc(NS(=O)(=O)c3cn(C)cn3)ccc2O1 -7.92%
CCCNC(=O)C[C@@H]1CC[C@H]2[C@H](COc3ccc(NC(=O)CCC)cc3C(=O)N2C)O1 1.75%
COc1ccc2c3c(n(C)c2c1)[C@H](CO)N(C(=O)NC(C)C)CC31CCN(C(=O)NC(C)C)CC1 0.238%
CO[C@@H]1CN(C)C(=O)c2cc(NC(=O)c3cccc(Oc4ccccc4)c3)ccc2OC[C@H](C)NC[C@@H]1C -0.467%
CO[C@H]1CN(C)C(=O)c2ccc(NC(=O)NC(C)C)cc2OC[C@@H](C)N(C(=O)CN(C)C)C[C@H]1C 0.223%
C/C=C/c1ccccc1[C@@H]1[C@@H](C#N)N(C(=O)Cc2ccccn2)[C@H]1CO 0.483%
COc1ccc(NC(=O)N(C)C[C@H]2OCCCC[C@@H](C)Oc3ccc(NC(=O)NC4CCCCC4)cc3C(=O)N([C@H](C)CO)C[C@H]2C)cc1 -1.08%
O=C(NCc1ccncn1)[C@@H]1[C@@H](CO)[C@@H]2Cn3c(ccc(-c4ccc(F)cc4)c3=O)[C@@H]2N1CC1CC1 12.7%
CC(C)NC(=O)N1C[C@@H]2[C@H](c3ccccc31)[C@@H](CO)N2Cc1ccc(Cl)cc1 1.62%
CCC(=O)N[C@H]1CC[C@@H](CC(=O)NCC2CC2)O[C@@H]1CO -0.369%
COc1ccccc1S(=O)(=O)N[C@H]1CC[C@@H](CC(=O)NCc2cc(F)cc(F)c2)O[C@H]1CO -1.06%
CCC(=O)N1[C@@H](CO)[C@@H](c2ccccc2)C12CN(C(=O)Cc1ccccc1)C2 7.87%
CN(C)Cc1cn(CC[C@H]2CC[C@@H](NS(=O)(=O)c3ccccc3)[C@H](CO)O2)nn1 0.714%
O=C(C[C@@H]1C[C@H]2c3cc(NC(=O)Nc4ccccc4)ccc3O[C@H]2[C@@H](CO)O1)NC1CCCCC1 -1.66%
O=C(C[C@H]1C=C[C@H](NC(=O)C2CCC2)[C@H](CO)O1)NCCCN1CCOCC1 1.01%
Cc1cccc(S(=O)(=O)N2C[C@@H]3[C@H](c4ccccc42)[C@H](CO)N3CC2CCOCC2)c1 -0.667%
CN(C)CC(=O)N1CC2(C1)[C@H](c1ccccc1)[C@@H](CO)N2C(=O)C1CCCCC1 -0.237%
CCC(=O)Nc1ccc2c(c1)C(=O)N(C)C[C@@H](OC)[C@@H](C)CN(C(=O)CN(C)C)[C@@H](C)CO2 1.55%
COc1ccc(-c2cnc3c(c2)C(=O)N([C@H](C)CO)C[C@@H](C)[C@H](CN(C)C(=O)Cc2ccncc2)O3)cc1 -0.262%
O=C(c1ccc2c(c1)OCO2)N1CC(=O)N2[C@H](C1)[C@@H](c1ccc(C#Cc3ccccc3)cc1)[C@@H]2CO -2.3%
CN(C)C(=O)[C@@H]1[C@@H](CO)[C@@H]2Cn3c(ccc(C4=CCCC4)c3=O)[C@H]1N2Cc1ccccn1 1.36%
C[C@H](CO)N1C[C@H](C)[C@@H](CN(C)S(=O)(=O)c2ccccc2)OCCCC[C@H](C)Oc2ccc(NC(=O)NC3CCCCC3)cc2C1=O 0.616%
COc1ccc(CN(C)C[C@@H]2Oc3ccc(NC(=O)Nc4ccc(F)cc4)cc3CC(=O)N([C@@H](C)CO)C[C@H]2C)cc1 -0.133%
CN(C)C(=O)C[C@@H]1CC[C@H](NC(=O)NC2CCCCC2)[C@@H](CO)O1 -0.283%
CC(=O)N1[C@H](CO)[C@H](c2ccc(-c3ccccc3)cc2)[C@H]1CNC(=O)NC(C)C -0.299%
O=C(c1ccncc1)N1C[C@@H]2[C@H](c3ccccc31)[C@H](CO)N2C(=O)c1ccncc1 -0.987%
